From ChEMBL document CHEMBL1123430, “Potential tumor- or organ-imaging agents. 26. Polyiodinated 2-substituted triacylglycerols as hepatographic agents” (J Med Chem, 1986)

Columns and labels:
Rattus norvegicus [1] = test: Distribution of radioactivity of radiolabeled compound in liver of female rats 5 minutes after intravenous administration; type: ADME, organism-based; conditions: in vivo
Rattus norvegicus [2] = test: Polyacrylamide Gel Electrophoresis (PAGE) analysis of rat plasma 30 minutes after intravenous administration of radiolabeled compound in low-density lipoprotein; type: functional, organism-based
Method in brief: (§1)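 Gels were sectioned and counted in a γ counter. Radioactivity in each band (stacking gel, LDL, HDL, albumin, below albumin) is expressed as a percentage of the total radioactivity applied to the gel, ± SEM, n = 3-5.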

Rattus norvegicus [3] = test: Percentage […]/CH3OH extract of the radiolabeled compound in rat liver 30 minutes after iv administration (+/-SEM); type: functional
Method in brief: (§2)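 Liver and plasma were taken at 5 or 30 min. Plasma was extracted by a modified Folch procedure, and liver was homogenized and extracted. Extracts were run on TLC in hexane/ethyl acetate (5:2) for esters or THF/hexane (1:1) for acids, with unlabeled compound as reference. Plates were cut into 1-cm strips and counted. Values are percent ± SEM, n = 3-5.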

Rattus norvegicus [4] = test: Distribution of radioactivity of radiolabeled compound in blood of female rats 30 minutes after intravenous administration; type: ADME, organism-based; conditions: in vivo, 0.5 h
Rattus norvegicus [5] = test: Percentage […]/CH3OH extract of the radiolabeled compound in rat plasma 30 minutes after iv administration (+/-SEM); type: functional; method in brief: as §2
Rattus norvegicus [6] = test: Percentage parent compound in rat liver 5 minutes after iv administration of the radiolabeled compound by thin-layer chromatography; type: functional; method in brief: as §2
Rattus norvegicus [7] = test: Distribution of radioactivity of radiolabeled compound in heart of female rats 5 minutes after intravenous administration; type: ADME, organism-based; conditions: in vivo
Rattus norvegicus [8] = test: Distribution of radioactivity of radiolabeled compound in liver of female rats 30 minutes after intravenous administration; type: ADME, organism-based; conditions: in vivo, 0.5 h
Rattus norvegicus [9] = test: Distribution of radioactivity of radiolabeled compound in heart of female rats 30 minutes after intravenous administration; type: ADME, organism-based; conditions: in vivo, 0.5 h
Rattus norvegicus [10] = test: Distribution of radioactivity of radiolabeled compound in kidney of female rats 5 minutes after intravenous administration; type: ADME, organism-based; conditions: in vivo
Rattus norvegicus [11] = test: Polyacrylamide Gel Electrophoresis (PAGE) analysis of rat plasma after intravenous administration of radiolabeled compound concentration of below albumin […]; type: functional, organism-based
Method in brief: (§3)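 ¹²⁵I-labeled compound, radioiodinated by exchange in a pivalic acid melt, solubilized in normal saline with Tween 20 and given iv to adult female Sprague–Dawley rats (200–250 g), 5–30 μCi/animal, 3–4 rats per time point. Plasma was run on polyacrylamide gels. Gels were sectioned and gamma counted. Radioactivity per band (stacking gel, LDL, HDL, albumin, below albumin) is given as % of total applied; mean ± SEM, n = 3-5.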

Rattus norvegicus [12] = test: Polyacrylamide Gel Electrophoresis (PAGE) analysis of rat plasma 5 min after intravenous administration of radiolabeled compound in albumin; type: functional, organism-based; method in brief: as §1
Rattus norvegicus [13] = test: Distribution of radioactivity of radiolabeled compound in blood of female rats 5 minutes after intravenous administration; type: ADME, organism-based; conditions: in vivo
Rattus norvegicus [14] = test: Percentage parent compound in rat plasma 30 minutes after iv administration of the radiolabeled compound by thin-layer chromatography; type: functional; method in brief: as §2
Rattus norvegicus [15] = test: Polyacrylamide Gel Electrophoresis (PAGE) analysis of rat plasma 5 minutes after intravenous administration of radiolabeled compound in high density lipoprotein; type: functional, organism-based; method in brief: as §3
Rattus norvegicus [16] = test: Polyacrylamide Gel Electrophoresis (PAGE) analysis of rat plasma 30 minutes after intravenous administration of radiolabeled compound in high density lipoprotein; type: functional, organism-based; method in brief: as §1
Rattus norvegicus [17] = test: Percentage parent compound in rat liver 30 minutes after iv administration of the radiolabeled compound by thin-layer chromatography; type: functional; method in brief: as §2
Rattus norvegicus [18] = test: Percentage […]/CH3OH extract of the radiolabeled compound in rat plasma 5 minutes after iv administration (+/-SEM); type: functional; method in brief: as §2
Rattus norvegicus [19] = test: Percentage parent compound in rat plasma 5 minutes after iv administration of the radiolabeled compound by thin-layer chromatography; type: functional; method in brief: as §2
Rattus norvegicus [20] = test: Polyacrylamide Gel Electrophoresis (PAGE) analysis of rat plasma 5 minutes after intravenous administration of radiolabeled compound (below albumin); type: functional, organism-based; method in brief: as §3
Rattus norvegicus [21] = test: Distribution of radioactivity of radiolabeled compound in lung of female rats 30 minutes after intravenous administration; type: ADME, organism-based; conditions: in vivo, 0.5 h
Rattus norvegicus [22] = test: Polyacrylamide Gel Electrophoresis (PAGE) analysis of rat plasma 30 minutes after intravenous administration of radiolabeled compound in albumin; type: functional, organism-based; method in brief: as §1
Rattus norvegicus [23] = test: Polyacrylamide Gel Electrophoresis (PAGE) analysis of rat plasma 5 minutes after intravenous administration of radiolabeled compound in stacking gel; type: functional, organism-based; method in brief: as §3
Rattus norvegicus [24] = test: Distribution of radioactivity of radiolabeled compound in kidney of female rats 30 minutes after intravenous administration; type: ADME, organism-based; conditions: in vivo, 0.5 h
Rattus norvegicus [25] = test: Polyacrylamide Gel Electrophoresis (PAGE) analysis of rat plasma 30 minutes after intravenous administration of radiolabeled compound in stacking gel; type: functional, organism-based; method in brief: as §1
Rattus norvegicus [26] = test: Polyacrylamide Gel Electrophoresis (PAGE) analysis of rat plasma 5 minutes after intravenous administration of radiolabeled compound in low-density lipoprotein; type: functional, organism-based; method in brief: as §3
Rattus norvegicus [27] = test: Distribution of radioactivity of radiolabeled compound in lung of female rats 5 minutes after intravenous administration; type: ADME, organism-based; conditions: in vivo
Rattus norvegicus [28] = test: Polyacrylamide Gel Electrophoresis (PAGE) analysis of rat plasma 30 minutes after intravenous administration of radiolabeled compound (below albumin); type: functional, organism-based; method in brief: as §1
Rattus norvegicus [29] = test: Percentage […]/CH3OH extract of the radiolabeled compound in rat liver 5 minutes after iv administration (+/-SEM); type: functional; method in brief: as §2
Rattus norvegicus [30] = test: Polyacrylamide Gel Electrophoresis (PAGE) analysis of rat plasma 5 minutes after intravenous administration of radiolabeled in low-density lipoprotein; type: functional, organism-based; method in brief: as §3
Rattus norvegicus [31] = test: Polyacrylamide Gel Electrophoresis (PAGE) analysis of rat plasma 30 min after intravenous administration of radiolabeled compound in albumin; type: functional, organism-based; method in brief: as §1
Rattus norvegicus [32] = test: Polyacrylamide Gel Electrophoresis (PAGE) analysis of rat plasma 30 min after intravenous administration of radiolabeled compound concentration of stacking gel; type: functional, organism-based; method in brief: as §1
Rattus norvegicus [33] = test: Polyacrylamide Gel Electrophoresis (PAGE) analysis of rat plasma 30 min after intravenous administration of radiolabeled in low-density lipoprotein; type: functional, organism-based; method in brief: as §1
Rattus norvegicus [34] = test: Distribution of radioactivity of radiolabeled compound in liver of female rats 5 minutes after intravenous administration at; type: ADME, organism-based; conditions: in vivo
Rattus norvegicus [35] = test: Polyacrylamide Gel Electrophoresis (PAGE) analysis of rat plasma 30 min after intravenous administration of radiolabeled compound at concentration of high density; type: functional, organism-based; method in brief: as §1
Rattus norvegicus [36] = test: Polyacrylamide Gel Electrophoresis (PAGE) analysis of rat plasma 5 minutes after intravenous administration of radiolabeled in stacking gel; type: functional, organism-based; method in brief: as §3
Rattus norvegicus [37] = test: Polyacrylamide Gel Electrophoresis (PAGE) analysis of rat plasma 30 min after intravenous administration of radiolabeled compound (below albumin ); type: functional, organism-based; method in brief: as §1
Rattus norvegicus [38] = test: Polyacrylamide Gel Electrophoresis (PAGE) analysis of rat plasma 5 minutes after intravenous administration of radiolabeled compound (below albumin ); type: functional, organism-based; method in brief: as §3
Rattus norvegicus [39] = test: Distribution of radioactivity of radiolabeled compound in lung of female rats 5 minutes after intravenous administration at; type: ADME, organism-based; conditions: in vivo
Rattus norvegicus [40] = test: Percentage […]/CH3OH extract of the radiolabeled compound in rat plasma 30 minutes after iv administration; type: functional; method in brief: as §2
Rattus norvegicus [41] = test: Polyacrylamide Gel Electrophoresis (PAGE) analysis of rat plasma 30 minutes after intravenous administration of radiolabeled in stacking gel; type: functional, organism-based; method in brief: as §1
Rattus norvegicus [42] = test: Polyacrylamide Gel Electrophoresis (PAGE) analysis of rat plasma 5 minutes after intravenous administration of radiolabeled compound at in high density lipoprotein; type: functional, organism-based; method in brief: as §3
Rattus norvegicus [43] = test: Polyacrylamide Gel Electrophoresis (PAGE) analysis of rat plasma 30 min after intravenous administration of radiolabeled compound inlow density lipoprotein; type: functional, organism-based; method in brief: as §1
Rattus norvegicus [44] = test: Polyacrylamide Gel Electrophoresis (PAGE) analysis of rat plasma 30 min after intravenous administration of radiolabeled compound at in high density; type: functional, organism-based; method in brief: as §1
Rattus norvegicus [45] = test: Polyacrylamide Gel Electrophoresis (PAGE) analysis of rat plasma 30 min after intravenous administration of radiolabeled compound ( below albumin); type: functional, organism-based; method in brief: as §1
Rattus norvegicus [46] = test: Percentage […]/CH3OH extract of the radiolabeled compound in rat liver 5 minutes after iv administration; type: functional; method in brief: as §2
Rattus norvegicus [47] = test: Polyacrylamide Gel Electrophoresis (PAGE) analysis of rat plasma 5 min after intravenous administration of radiolabeled compound concentration of albumin; type: functional, organism-based; method in brief: as §1
Rattus norvegicus [48] = test: Percentage […]/CH3OH extract of the radiolabeled compound in rat plasma 5 minutes after iv administration; type: functional; method in brief: as §2
Rattus norvegicus [49] = test: Percentage […]/CH3OH extract of the radiolabeled compound in rat liver 30 minutes after iv administration; type: functional; method in brief: as §2

SMILES	Dose (Rattus norvegicus [1])	Dose (Rattus norvegicus [4])	Activity (Rattus norvegicus [6])	Dose (Rattus norvegicus [7])	Dose (Rattus norvegicus [8])	Dose (Rattus norvegicus [9])	Dose (Rattus norvegicus [10])	Concentration (Rattus norvegicus [12])	Dose (Rattus norvegicus [13])	Activity (Rattus norvegicus [14])	Concentration (Rattus norvegicus [15])	Activity (Rattus norvegicus [17])	Activity (Rattus norvegicus [19])	Dose (Rattus norvegicus [21])	Concentration (Rattus norvegicus [23])	Dose (Rattus norvegicus [24])	Concentration (Rattus norvegicus [26])	Dose (Rattus norvegicus [27])	Concentration (Rattus norvegicus [31])	Concentration (Rattus norvegicus [38])	also measured
CCCCCCCCCCCCCCCC(=O)OCC(COC(=O)CCCCCCCCCCCCCCC)OC(=O)CCc1c(I)cc(I)c(N)c1I	1.74%	3.23%	72.5%	1.34%	1.22%	2.43%	1.18%	14.6	5.99%	86.1%	57.1	47.7%	75.5%	0.93%	4.6%	1.65%	20.2%	1.2%	–	–	Concentration (Rattus norvegicus [2]): 15.7%; Activity (Rattus norvegicus [3]): 52.1%; Activity (Rattus norvegicus [5]): 69.4%; Concentration (Rattus norvegicus [11]): 69.4 [middle of 4 runs]; Concentration (Rattus norvegicus [16]): 48.9%; Activity (Rattus norvegicus [18]): 79.1%; Concentration (Rattus norvegicus [20]): 2.4; Concentration (Rattus norvegicus [22]): 27; Concentration (Rattus norvegicus [25]): 4%; Concentration (Rattus norvegicus [28]): 4.4; Activity (Rattus norvegicus [29]): 68.4%
Nc1c(I)cc(I)c(CCCCCCCCCCCC(=O)O)c1I	–	1.06%	–	1.15%	3.63%	0.73%	0.77%	84.6	1.21%	–	8	–	–	0.66%	–	1.46%	–	0.95%	54.4	4.8	Concentration (Rattus norvegicus [30]): 1; Concentration (Rattus norvegicus [32]): 11.2; Concentration (Rattus norvegicus [33]): 3.8; Dose (Rattus norvegicus [34]): 6.96%; Concentration (Rattus norvegicus [35]): 5.6; Concentration (Rattus norvegicus [36]): 1.5%; Concentration (Rattus norvegicus [37]): 26.3
CCCCCCCCCCCCCCCC(=O)OCC(COC(=O)CCCCCCCCCCCCCCC)OC(=O)CCCCCCCCCCCc1c(I)cc(I)c(N)c1I	6.62%	1.12%	46.4%	0.73%	5.22%	0.7%	0.59%	–	2.5%	34%	–	42.9%	43.2%	1.84%	6.9%	1.21%	26%	–	48.9	3	Dose (Rattus norvegicus [39]): 1.73%; Activity (Rattus norvegicus [40]): 54.8%; Concentration (Rattus norvegicus [41]): 13.2; Concentration (Rattus norvegicus [42]): 33.3%; Concentration (Rattus norvegicus [43]): 9.7; Concentration (Rattus norvegicus [44]): 15.6%; Concentration (Rattus norvegicus [45]): 12.5; Activity (Rattus norvegicus [46]): 40.9%; Concentration (Rattus norvegicus [47]): 30.8; Activity (Rattus norvegicus [48]): 81.8%; Activity (Rattus norvegicus [49]): 61.2%
